# Shown are actives, neighbours in structure and some others; about 2.6% of the full set was active somewhere.
# FN deposit inh: fibronectin deposition inhibition; inhibition, % at 12.6 µM; AH1F fibroblasts, Alexa488-fibronectin deposition fluorescence, overnight; 350,000 compounds, 0.086% hits; AID 743247;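 active = mean inhibition across replicates of 30% or more, regardless of how many single replicates reach that level; inconclusive = mean under 30% yet at least half of replicates reach 30%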;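 note: positive control wells lacked labelled fibronectin entirely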
#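 Test system: AH1F fibroblast monolayer depositing Alexa488-labelled fibronectin into matrix. Input: 10000 cells per well. Technique: fluorescence, ex 485 nm, em 525 nm. Buffer or medium: DMEM plus 2% serum, read in PBS. Timing: 1 h cell adhesion before compound, then overnight fibronectin incubation. Compound: single dose, pinned. Read-out basis: inhibition from reduced deposited-fibronectin fluorescence.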
# miR122 inh: blocks miR-122 activity in Huh7 sensor cells | AID 602342 | Huh7 miR-122 Renilla luciferase sensor, 48 h; neutral wells = 0, positive control = 100 | 340,000 compounds, 0.3% hits | activation (reporter increase), % at 12.5 µM;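 active = mean replicate activation score at least 90 and every replicate individually at or above 90; inconclusive = only one of the two criteria met; inactive = neither criterion met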;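 note: higher luciferase means less miR-122 activity so hits act as miR-122 inhibitors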
# Env fusion inh: blocks HIV Env-driven cell-cell fusion | AID 651610 | 360,000 compounds, 1.1% hits | inhibition, % at 12.3 µM | HeLa-JRFL Env/CEM21 cell fusion, luciferase;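 active = mean replicate inhibition score of at least 50 and every replicate individually at or above 50; inconclusive = only one of the two criteria met; inactive = mean below 50 and not all replicates reaching 50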;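 note: 0% = plate neutral controls and 100% = maraviroc near 300 nM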
# S100A4 MyoIIA: inhibitors of human S100A4 binding to myosin IIA peptide; P26447; S100A4/TAMRA-MyoIIA peptide fluorescence polarization; inhibition, % at 10.7 µM; 360,000 compounds, 0.14% hits; AID 652163;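 active = mean inhibition of at least 70% across replicates, with every replicate also reaching that level; inconclusive = mean inhibition reaches 70% but some replicates fall short; inactive = mean inhibition below 70%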
# Target sequence (P26447 whole entry, looked up): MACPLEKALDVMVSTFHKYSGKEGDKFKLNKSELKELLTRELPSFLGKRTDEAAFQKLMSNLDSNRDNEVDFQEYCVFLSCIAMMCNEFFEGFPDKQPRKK
#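 Material: human S100A4 monomer with TAMRA-labelled myosin IIA peptide; buffer or medium: HEPES pH 7.2 with CaCl2, KCl, NaCl, DTT, Triton; compound dosing: one concentration per compound; schedule: 5 min incubation before reading; benchmarks: neutral control DMSO, positive control TFP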
# Ecoli rRNA inh: inhibitors of bacterial rRNA selective over humanized ribosomes. E. coli WT GFP vs humanized-ribosome RFP mutants, fluorescence, 24 h; active compounds read low; DMSO median 0, no signal -100. GFP signal change (wild-type ribosome), % (concentration not given with the values). 350,000 compounds, 1.6% hits;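 active = significant combined selectivity score with lowered wild-type GFP, culture density cut under 30%, mutant RFP and density less affected; inactive = any of these conditions unmet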
# Vif imaging: blocks HIV Vif function; HEK293T cells, Vif self-association by quenched fluorescence, imaging, 24 h; inhibition, % at 7.49 µM; 340,000 compounds, 0.35% hits; AID 602346; in the data active = inhibition above about 50%, passing the limit was not always enough; inconclusive = no clear call, values can overlap the other calls; inactive = below about 31%
# HepG2 tox: HepG2 cell cytotoxicity | shares compounds with Ecoli rRNA inh | HepG2 viability, ATP luminescence, 72 h | activity change, negative = cytotoxicity, unspecified at 26 µM | 30 tested, under 10 active | AID 743480;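 active = compounds whose fitted half-maximal signal-loss concentration is at most twice their highest valid dose; inconclusive = flat curve with 30 to 70% signal loss, or poor fit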
# AID977621: growth inhibition of wild-type GFP E. coli, dose response, H69 mutant RFP, cherry-pick; shares compounds with Ecoli rRNA inh; AID 977621; activity change, negative = inhibition at 50 µM; E. coli wild-type GFP strain growth, fluorescence, 24 h; 1,900 tested, under 10 active;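 active = Wild-type ribosome reporter drop at least double the humanized mutant ribosome reporter drop, growth loss under a set limit; inconclusive = no clear call, values can overlap the other calls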;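 note: wild-type GFP and H69 mutant RFP strains grown together 50/50 in each well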
# AID977628: growth of wild-type and h24-humanized E. coli strains – h24 mutant RFP vs wild-type GFP, cherry-pick, dose response; shares compounds with Ecoli rRNA inh; E. coli WT GFP strain growth, fluorescence, 24 h; activity change, negative = inhibition at 50 µM; 1,900 tested, under 10 active; AID 977628;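 active = compound lowering the normal-ribosome reporter at least twice as much as the humanized-ribosome reporter, growth loss under a set limit; inconclusive = no clear call, values can overlap the other calls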;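 note: wild-type GFP and h24 humanized RFP strains co-cultured 1 to 1 per well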
# Active calls of the source: *; ? = inconclusive; . = no result given; [ ] = dose if it differs, or a comment.
SMILES,FN deposit inh,miR122 inh,Env fusion inh,S100A4 MyoIIA,Ecoli rRNA inh,Vif imaging,AID977621,AID977628,others
O=C(c1cccc2ccccc12)C1CCCN(C(=O)CCc2cnccn2)C1 (stereo not given),-8,-2,17,12,-21*,1,-11,-12,
Cc1cccc(OCc2nc(C#N)c(N3CCCC3)o2)c1,-1,.,-8,-1,-25*,13,-1.6,3.7,
C[C@H]1CN(C)C(=O)Cc2cc([N+](=O)[O-])ccc2O[C@H]1CN(C)C(=O)OC(C)(C)C,-3,.,.,.,-1,.,.,.,
COC(=O)[C@]12C[C@H](CC(=O)NCCc3ccccc3OC)C(=O)N(Cc3ccccc3)C1=C[C@H](C(C)(C)C)O[C@@H]2C,-9,.,20,12,5,.,.,.,
O=C(CC1CC1)N1CC2(C1)[C@@H](c1ccccc1)[C@@H](CO)N2Cc1cccc(F)c1,.,.,.,0,-4,.,.,.,
CCCCc1cc2c(cc1NC(=O)CN1CCCCC1)OCCO2,1,2,6,-7,-18*,-18,.,-10,
CSc1cccc(NC(=O)CCc2ccccc2)c1,-6,-2,3,0,-29*,2,0.12,-5.2,
CC1(c2ccc3ccccc3c2)NC(=O)N(CC(=O)N2CCN(c3ccccc3O)CC2)C1=O (stereo not given),-2,-4,15,8,-20*,-7,-4.6,-6.5,
N#Cc1ccc(C(=O)Nc2ccn(-c3ccccc3)n2)cc1,-12,.,15,2,-14*,4,-8.6,.,
Cc1onc(-c2ccccc2Cl)c1C(=O)Nc1ccc(Cl)cn1,-10,.,8,-4,-22*,20,-10,-6.3,
O=C(C[C@H]1C=C[C@@H](NC(=O)C2CCC2)[C@@H](CO)O1)NCC1CC1,0,.,-39[16.7 µM],-3,1,.,.,.,
C[C@H]1Cn2cnc(C(=O)N3CCN(C(=O)OC(C)(C)C)CC3)c2C(=O)N1,11,.,-37,-9,20,.,.,.,
CCN1C(=O)[C@H]2[C@@H](c3ccc(C)cc3)N3C(=O)N(c4cccc(Br)c4)C(=O)[C@@]3(C)[C@H]2C1=O,-3,-3,28,-1,3,-3,.,.,
Cc1cccc(S(=O)(=O)N2C[C@H](O)COC[C@H]3O[C@@H](CC(=O)NCCCN4CCOCC4)CC[C@@H]32)c1,-4,-3[16.7 µM],.,8,-4,.,.,.,
CC(=O)c1ccccc1OCCOCCOCCOc1ccccc1C(C)=O,-12,-3,15,3,-22*,-1,-5.6,?,
COc1ccc2c3c(n(C)c2c1)[C@H](CO)N(CC1CCCC1)CC31CN(C(C)=O)C1,.,.,.,1,3,.,.,.,
COc1ccc(CN(C)C(=O)c2cc(-c3ccc(OC)c(OC)c3)nc3ccccc23)c(OC)c1,7,2,10,-1,-23*,-2,-3.3,-3.5,
O=C(O)COc1ccc(/C=C/c2ccc3cccc([N+](=O)[O-])c3n2)cc1,13,4,.,-4,-36,-6,.,.,
Cc1ccc(S(=O)(=O)Nc2ccc3c(c2)CC(=O)N([C@@H](C)CO)C[C@H](C)[C@H](CN(C)S(=O)(=O)c2ccc(Cl)cc2)O3)cc1,.,-4[16.7 µM],5[16.7 µM],.,2,.,.,.,
COC(=O)c1sccc1NC(=O)CNC(=O)c1ccccc1,8,.,-2,-2,-23*,1,-15,-14,
CCC1(CC)NC(=O)N(CC(=O)N2N=C(c3ccc(Cl)cc3)CC2c2ccco2)C1=O (stereo not given),.,13,5,1,-25*,-2,4.1,?,
CC[C@@]1(C(=O)OC)N[C@H](CN(C)C(=O)Nc2ccc(C(F)(F)F)cc2)[C@@H]2C(=O)N(C)C(=O)[C@@H]21,15,.,-103,-2,7,8,.,.,
O=C(CSc1ccccc1)Nc1cccc(NC(=O)c2ccco2)c1,.,11,.,-2,-21*,3,?,.,
O=C(NCCN1CCCC1)c1ccccc1Cl,-2,.,-22,0,.,4,.,.,
C[C@H](CO)N1C[C@H](C)[C@@H](CN(C)C(=O)CCN(C)C)OCc2ccccc2-c2c(n(C)c3ccccc23)C1=O,3,.,50[16.7 µM],-1,1,.,.,.,
SMILES,FN deposit inh,miR122 inh,Env fusion inh,S100A4 MyoIIA,Ecoli rRNA inh,Vif imaging,AID977621,AID977628,others
CN1OC[C@@H]2CN(C(=O)c3ccco3)[C@H](c3ccc(-c4ccc(C#N)cc4)cc3)C[C@@H]21,-3,-3,10,2,-19*,0,-5.4,-4.7,
CCCNC(=O)N1CC2(CN(C(=O)C3CCCCC3)C2)c2c([nH]c3cc(OC)ccc23)[C@H]1CO,.,.,.,-8,-1,.,.,.,
COc1cccc(NC(=O)c2ccc(NCCCN3CC(C)CC(C)C3)c([N+](=O)[O-])c2)c1 (stereo not given),.,.,2,-5,-46*,0,?,-5.1,
COc1ccc(Nc2oc(-c3ccco3)nc2S(=O)(=O)c2ccc(F)cc2)cc1,3,-21,-23,-6,-29*,0,.,.,HepG2 tox=8.3
C[C@@H]1CN([C@H](C)CO)C(=O)c2cc(/C=C/c3ccccc3)cnc2O[C@H]1CN(C)C(=O)Cc1cccnc1,-13,-18[16.7 µM],.,2,-7,.,.,.,
Cc1noc(C)c1NC(=O)Nc1cccc2c1O[C@H](CN(C)C(=O)Nc1ccccc1)[C@H](C)CN([C@@H](C)CO)C2=O,.,3[16.7 µM],-37[16.7 µM],9,-1,.,.,.,
CC=Cc1ccc2n(c1=O)C[C@H]1[C@H](CO)[C@@H](C(=O)NCc3ccncn3)N(C(=O)C3CCCC3)[C@@H]21 (mixture of isomers),.,.,.,2,1,.,.,.,
CC(C)NC(=O)Nc1ccc2c(c1)CC(=O)N(C)C[C@H](C)[C@H](CN(C)C(=O)OC(C)(C)C)O2,-15,.,.,.,-2,.,.,.,
CC(C)(C)C1CCC(C(=O)OCC(=O)N2CCN(C(=O)c3ccco3)CC2)CC1 (stereo not given),-1,1,14,-7,-22*,18,-5,-5.6,
Cc1cc(C)cc(NS(=O)(=O)c2c(C(=O)N3CCCCCC3)c(C)n(C)c2C)c1,-6,83,0,-3,-29*,-2,-5.3,-7.1,
Cc1cccc(-c2noc(-c3ccccc3C(=O)NCc3ccco3)n2)c1,-12,-8,-1,-6,-33*,-1,-17,-14,
CCN(C[C@H]1N[C@@](C)(C(=O)OC)[C@H]2C(=O)N(Cc3ccccc3)C(=O)[C@@H]12)C(=O)Nc1ccc(OC)cc1,7,1,46,-1,12,-4,.,.,
COc1ccc(CN2CC3(C2)CN(Cc2ccc4c(c2)OCO4)[C@@H](CO)c2[nH]c4cc(OC)ccc4c23)cc1,.,.,.,.,4,.,.,.,

# Screening results as filed in PubChem.
